Source: ChEMBL document CHEMBL3407391, “Ether analogues of DPA-714 with subnanomolar affinity for the translocator protein (TSPO)” (Eur J Med Chem, 2015)

Key:
C6 = experiment: Induction of pregnenolone production in rat C6 cells at 40 uM after 2 hrs by ELISA based steroidogenesis assay relative to control; format: functional
Procedure, shortened: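 C6 glioma cells grown in DMEM with 10% FBS at 37 °C, 5% CO2, then seeded at 1×10^4 cells/well and washed three times with simple salts medium (HEPES/NaOH pH 7.4, 0.1% BSA). Cells were exposed to compound at 40 μM in salts medium with trilostane (25 μM) and SU 10603 (10 μM) for 2 h at 37 °C, DMSO ≤0.5%. Secreted pregnenolone was measured by ELISA; 6–9 replicates.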

Translocator protein [1] = biological target: T1, Translocator protein (Rattus norvegicus, UniProt P16257); set-up: species or system Wistar, Kidney
Translocator protein [2] = biological target: T1, Translocator protein; experiment: Inhibition of rat TSPO
Translocator protein [3] = biological target: Translocator protein (Homo sapiens, UniProt P30536); experiment: Inhibition of human TSPO
Chain of Translocator protein (Homo sapiens, UniProt P30536) (P30536 whole entry): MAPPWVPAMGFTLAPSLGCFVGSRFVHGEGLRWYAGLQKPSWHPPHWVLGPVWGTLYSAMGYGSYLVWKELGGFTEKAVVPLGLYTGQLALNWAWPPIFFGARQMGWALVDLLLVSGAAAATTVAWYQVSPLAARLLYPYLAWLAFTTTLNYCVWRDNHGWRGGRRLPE

T1 sequence (P16257 whole entry, looked up): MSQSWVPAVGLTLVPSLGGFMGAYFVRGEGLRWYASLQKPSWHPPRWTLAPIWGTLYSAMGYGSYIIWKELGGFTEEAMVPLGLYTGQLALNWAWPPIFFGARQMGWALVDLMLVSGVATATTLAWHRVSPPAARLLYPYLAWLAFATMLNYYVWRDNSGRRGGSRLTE

Ki (Translocator protein [1]) | SMILES | Activity (C6) | other results
– | CCN(CC)C(=O)Cc1c(-c2ccc(OCCc3ccccc3)cc2)nn2c(C)cc(C)nc12 | 254% | –
– | CCN(CC)C(=O)Cc1c(-c2ccc(OCC3CCCCC3)cc2)nn2c(C)cc(C)nc12 | 134.2% | –
– | CCN(CC)C(=O)Cc1c(-c2ccc(OCc3ccccc3F)cc2)nn2c(C)cc(C)nc12 | 161.5% | –
1400 pM | CCN(CC)C(=O)Cc1c(-c2ccc(OCc3ccccc3C(F)(F)F)cc2)nn2c(C)cc(C)nc12 | 331.7% | –
– | COc1ccccc1CN(C(C)=O)c1cnccc1Oc1ccccc1 | – | Ki (Translocator protein [2]): 700 pM; Ki (Translocator protein [3]): 2500 pM
– | CCN(CC)C(=O)Cc1c(-c2ccc(OCC(C)C)cc2)nn2c(C)cc(C)nc12 | 206.5% | –
670 pM | CCN(CC)C(=O)Cc1c(-c2ccc(OCc3cccc(C(F)(F)F)c3)cc2)nn2c(C)cc(C)nc12 | 230% | –
– | CCN(CC)C(=O)Cc1c(-c2ccc(OCC3CC3)cc2)nn2c(C)cc(C)nc12 | 226.3% | –
– | CCN(CC)C(=O)Cc1c(-c2ccc(OCC3CCC3)cc2)nn2c(C)cc(C)nc12 | 298.4% | –
1600 pM | CCN(CC)C(=O)Cc1c(-c2ccc(OCc3ccc(C(F)(F)F)cc3)cc2)nn2c(C)cc(C)nc12 | 189.9% | –
– | CCN(CC)C(=O)Cc1c(-c2ccc(OCc3ccccc3)cc2)nn2c(C)cc(C)nc12 | 262.4% | –
– | COc1ccc(OC)c(CN(C(C)=O)c2cc(F)ccc2Oc2ccccc2)c1 | – | Ki (Translocator protein [3]): 200 pM
– | CCN(CC)C(=O)Cc1c(-c2ccc(OCC3CCCC3)cc2)nn2c(C)cc(C)nc12 | 173.9% | –
– | CCC(C)N(C)C(=O)c1cc2ccccc2c(-c2ccccc2Cl)n1 (stereo unspecified) [PK-11195] | 166.5% | –
470 pM | CCN(CC)C(=O)Cc1c(-c2ccc(OCc3cccc(F)c3)cc2)nn2c(C)cc(C)nc12 | 281.2% | –
– | CCN(CC)C(=O)Cc1c(-c2ccc(OC(C)C)cc2)nn2c(C)cc(C)nc12 | 165% | –
– | CCN(CC)C(=O)Cc1c(-c2ccc(OCc3ccc(F)cc3)cc2)nn2c(C)cc(C)nc12 | 311.7% | –
1500 pM | CCN(CC)C(=O)Cc1c(-c2ccc(OC3CCCC3)cc2)nn2c(C)cc(C)nc12 | 273.4% | –
860 pM | CCN(CC)C(=O)Cc1c(-c2ccc(OC3CCC3)cc2)nn2c(C)cc(C)nc12 | 184.3% | –
